Broadly, the half-life is how long it takes for the measured level to halve. In general, pKa refers to the negative logarithm of the acid dissociation constant. The IC50 is the concentration that gives 50% inhibition. Low values mean greater potency, high ones weaker potency.

The text below walks through data of ChEMBL document CHEMBL1649376 (Eur J Med Chem, 2011).

Series [1] is described as follows: Chemical stability of the compound in phosphate buffer at pH 7.4 assessed as half life at 100 uM after 30 mins by RP-HPLC analysis. In kind it is physicochemical. Summed up:
(§1)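 10 mM methanol stock diluted into 50 mM phosphate buffer pH 7.4 prewarmed to 37 °C, final 100 µM; maintained at 37.0 ± 0.5 °C, sampled every 30 min by RP-HPLC (C8, methanol/water 0.1% TFA) for parent loss and oxime formation; first-order kinetics for t1/2; triplicate.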

Series [2] is described as follows: Chemical stability of the compound in acidic medium at pH 1 after 6 hrs by RP-HPLC analysis. It counts as physicochemical. The note with it: buffer, pH 1, 6 h. Summed up:
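Compound added from 10 mM methanol stock into 0.1 M HCl (pH 1) at 37 °C, final 100 µM; held at 37.0 ± 0.5 °C and analysed by RP-HPLC every 30 min for unchanged compound and oxime product; triplicate incubations; C8 column, methanol/water with 0.1% TFA.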

Series [3] is described as follows: Chemical stability of the compound in basic medium assessed as half life at pH 10 after 6 hrs by RP-HPLC analysis. It counts as physicochemical. Summed up:
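Run in 0.1 M phosphate buffer, pH 10, at 37.0 ± 0.5 °C, compound 100 µM final (from 10 mM methanol stock); RP-HPLC every 30 min quantifying parent and oxime; ring opening treated as first-order for half-life; triplicate incubations.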

A short description of series [4]: Dissociation constant, pKa of the compound by potentiometric titration. In kind it is physicochemical. In short, it runs like this:
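Potentiometric titration under N2 at 25.0 ± 0.1 °C; about 1 mM compound in at least five water–methanol mixtures (24-58 wt% MeOH), ionic strength 0.15 M KCl, acidified to pH 1.8 with 0.5 N HCl, titrated with 0.5 N KOH to pH 10.5; aqueous pKa by Yasuda-Shedlovsky extrapolation to zero cosolvent.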

Series [5] concerns the target Dihydroorotate dehydrogenase (quinone), mitochondrial (Rattus norvegicus, UniProt Q63707). As to the kind of experiment: Inhibition of DHODH in Wistar rat liver homogenates by DCIP reduction assay. It counts as tissue-based.
Series [6] in a line: Chemical stability of the compound in phosphate buffer at pH 7.4 assessed as unchanged compound level at 100 uM after 24 hrs by RP-HPLC analysis. It counts as physicochemical. Conditions: read-out: Stability. Summed up:
as §1

The structures appear in SMILES notation.

Chain of Dihydroorotate dehydrogenase (quinone), mitochondrial (Q63707 whole entry): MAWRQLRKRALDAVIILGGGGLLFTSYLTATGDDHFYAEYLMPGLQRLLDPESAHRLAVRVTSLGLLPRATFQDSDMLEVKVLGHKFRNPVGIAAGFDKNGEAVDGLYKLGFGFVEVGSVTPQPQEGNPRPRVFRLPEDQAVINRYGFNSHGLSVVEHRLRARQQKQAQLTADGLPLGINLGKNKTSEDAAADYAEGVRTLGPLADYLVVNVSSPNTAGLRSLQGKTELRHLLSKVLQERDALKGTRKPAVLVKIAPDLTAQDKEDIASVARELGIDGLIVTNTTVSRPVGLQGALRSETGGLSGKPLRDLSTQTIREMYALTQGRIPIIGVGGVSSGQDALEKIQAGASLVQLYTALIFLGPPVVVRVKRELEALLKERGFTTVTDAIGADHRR

For the compound `O=C(Nc1ccc(C(F)(F)F)cc1)c1cnon1`, the half-life at 100 µM in series [1] came to 1.38 h. For the same compound, the Stability result in series [2] was “Stable”. Moreover, in series [3], the half-life is under 0.0167 h.

For `O=C(Nc1cccc(C(F)(F)F)c1)c1cnon1`, the half-life at 100 µM in series [1] worked out at 1.68 h.

`O=C(Nc1cc(C(F)(F)F)cc(C(F)(F)F)c1)c1cnon1`: the half-life at 100 µM in series [1] turned out to be 1.52 h.

For `O=C(Nc1ccc(F)cc1)c1cnon1`, the half-life at 100 µM in series [1] amounted to 1.48 h.

`O=C(Nc1cccc(F)c1)c1cnon1`: in series [1], the half-life at 100 µM is 1.81 h.

Consider `O=C(Nc1ccccc1F)c1cnon1`, for which the half-life at 100 µM in series [1] is 1.7 h.

Consider `O=C(Nc1cc(F)cc(F)c1)c1cnon1`, for which, in series [1], the half-life at 100 µM turned out to be 1.53 h.

For `O=C(Nc1ccc([N+](=O)[O-])cc1)c1cnon1`, the half-life at 100 µM in series [1] came out at 1.15 h.

Regarding `O=C(Nc1ccccc1)c1cnon1`, the half-life at 100 µM in series [1] was found to be 2.06 h.

As for `Cc1ccc(NC(=O)c2cnon2)cc1`, the half-life at 100 µM in series [1] came out at 1.89 h.

For the compound `COc1ccc(NC(=O)c2cnon2)cc1`, in series [1], the half-life at 100 µM was 1.77 h.

As for `O=C(Nc1ccc(-c2ccccc2)cc1)c1cnon1`, in series [1], the half-life at 100 µM amounted to 1.28 h.

In turn, `N#C/C(=N\O)C(=O)Nc1ccc(C(F)(F)F)cc1` displayed a pKa in series [4] of 4.87. In series [5], this compound registered an IC50 of 60 µM.

With `N#C/C(=N\O)C(=O)Nc1cccc(C(F)(F)F)c1`, the pKa in series [4] stood at 4.88.

In turn, `N#C/C(=N\O)C(=O)Nc1cc(C(F)(F)F)cc(C(F)(F)F)c1` yielded a pKa in series [4] of 4.73.

In turn, `N#C/C(=N\O)C(=O)Nc1ccc(F)cc1` returned a pKa in series [4] of 5.01.

Consider `N#C/C(=N\O)C(=O)Nc1cccc(F)c1`, for which the pKa in series [4] was found to be 4.92. This pKa and that of the compound before are within 0.2 log units of each other.

Turning to `N#C/C(=N\O)C(=O)Nc1ccccc1F`, the pKa in series [4] is 4.87. This pKa and that of the compound before are within 0.2 log units of each other.

`N#C/C(=N\O)C(=O)Nc1cc(F)cc(F)c1` yielded a pKa in series [4] of 4.81. This pKa and that of the compound before are within 0.2 log units of each other.

`N#C/C(=N\O)C(=O)Nc1ccc([N+](=O)[O-])cc1` displayed a pKa in series [4] of 4.61.

Turning to `N#C/C(=N\O)C(=O)Nc1ccccc1`, the pKa in series [4] is 5.12.

Regarding `Cc1ccc(NC(=O)/C(C#N)=N/O)cc1`, in series [4], the pKa was found to be 5.07.

For `COc1ccc(NC(=O)/C(C#N)=N/O)cc1`, the pKa in series [4] is 5.08.

In series [4], `N#C/C(=N\O)C(=O)Nc1ccc(-c2ccccc2)cc1` came in with a pKa of 5.03.

The compound `N#CC(C(=O)Nc1ccc(C(F)(F)F)cc1)=[N+]([O-])[O-]` showed a 50% inhibitory concentration (IC50) in series [5] of 17 µM.

`N#CC(C(=O)Nc1ccc([N+](=O)[O-])cc1)=[N+]([O-])[O-]`: half-maximal inhibition in series [5] (IC50) required 74 µM.

In series [5], `N#CC(C(=O)Nc1ccc(-c2ccccc2)cc1)=[N+]([O-])[O-]` returned an IC50 of 26 µM.

As for `Cc1oncc1C(=O)Nc1ccc(C(F)(F)F)cc1` [LEFLUNOMIDE], in series [1], the half-life at 100 µM was over 24 h. For the same compound, the remaining at 24 h, 100 µM in series [6] was 80%. Moreover, the Stability entry in series [2] is recorded as “Stable”. In addition, the half-life in series [3] is 1.17 h. Also, in series [5], the IC50 turned out to be 1.6 µM.
